Results gathered from unrelated publications.
Each line is one published result; the experiments were not run side by side.

SMILES | assay | test system | setting | measurement | value
O=C(OC(C(F)(F)F)C(F)(F)F)N1CCN(Cc2ccc(C(F)(F)F)cc2N2CCCC2)CC1 | HPLC | – | – | chromatographic logP | 7.4
C[C@]12CC[C@H](O)CC1=CC[C@@H]1[C@@H]2CC[C@]2(C)C(n3cnc4ccccc43)=CC[C@@H]12.Cl | – | mouse, plasma | oral, 10 mg/kg | half-life | 5.16 h
C[C@H]1COCCN1c1nc(NCc2cccnc2C(F)(F)F)c2cccnc2n1 | metabolic stability | dog, hepatocytes | – | hepatocyte CLint | 10 µL/min/10⁶ cells
Cc1cc(C)nc(Nc2ncc(C(=O)NCCc3c(C)[nH]c4ccccc34)cn2)c1 | metabolic stability | cynomolgus monkey, hepatocytes | 1 µM | half-life | 0.267 h
Cc1ccccc1C(=O)NN=Cc1ccc(O)c(Br)c1 | – | mouse, plasma | intravenous, 1.6 mg/kg | half-life | 1.24 h
Nc1nc(-c2ccccc2)nc2[nH]nc(Nc3ccc(C(F)(F)F)cc3)c12 | – | mouse, plasma | oral, 100 mg/kg, 30 min | concentration | 418 ng/mL
O=C(O)c1ccc(OC(=O)N2CCC(CCn3ccc4ccc(F)cc43)CC2)cc1 | HPLC | – | – | chromatographic logP | 3.6
C=C[C@H]1CN2CC[C@H]1C[C@H]2[C@H](O)c1ccnc2ccccc12 | – | water | – | logP | 2.68
O=C(NCCCCCn1ccc2ccc(F)cc21)Oc1cccnc1 | HPLC | – | – | chromatographic logP | 2.6
CCCCCCCC/C=C\CCCCCCCC(=O)OC[C@](C)(O)C[C@@H]1NC(=O)[C@@H]2Cc3c([nH]c4ccccc34)SC[C@H](NC(=O)[C@@H]([C@H](C)O)NC(=O)[C@H](C)NC1=O)C(=O)N1C[C@@H](O)C[C@H]1C(=O)N[C@@H](C)C(=O)N2 | – | – | – | logP | 1.7
CC[C@H]1CN2CC[C@H]1C[C@H]2[C@H](O)c1ccnc2ccc(OC)cc12 | – | water | – | logP | 3.07
N=c1c2c(-c3ccccc3)c(-c3ccccc3)n(Cc3ccccc3)c2ncn1[C@H]1CC[C@H](O)CC1 | metabolic stability | monkey, hepatocytes | 1 µM, 4 h | compound remaining | 119%
CN[C@H](CC(C)C)C(=O)N[C@H]1C(=O)N[C@@H](CC(N)=O)C(=O)N[C@H]2C(=O)NC3C(=O)N[C@H](C(=O)N[C@H](C(=O)NCCC[N+](C)(C)C)c4cc(O)cc(O)c4-c4cc3ccc4O)[C@H](O)c3ccc(c(Cl)c3)Oc3cc2cc(c3OC2OC(CO)C(O)[C@H](O)[C@@H]2O[C@H]2CC(C)(NCc3ccc(-c4ccc(Cl)cc4)cc3)[C@H](O)[C@H](C)O2)Oc2ccc(cc2Cl)[C@H]1O (some centres unmarked) | – | mouse, plasma | intravenous, 50 mg/kg | half-life | 6.2 h
Cc1ccncc1OC(=O)NCCCCCn1ccc2ccc(F)cc21 | HPLC | – | – | chromatographic logP | 2.7
NCC(=O)Nc1ccc(-n2nc(C(F)(F)F)cc2-c2ccc3c(ccc4ccccc43)c2)cc1 | – | mouse, plasma | oral, 80 mg/kg | half-life | 22 h
O=C(O)c1cccc(OC(=O)N2CCC(CCn3ccc4ccc(F)cc43)CC2)c1 | HPLC | – | – | chromatographic logP | 3.6
C[C@]12CC[C@H](n3ccnc3)CC1=CC[C@@H]1[C@@H]2CC[C@]2(C)C(n3cnc4ccccc43)=CC[C@@H]12.Cl | – | male CD-1 mouse, plasma | intravenous, 1 mg/kg | half-life | 17.1 h
